Reference: paper PMC3600638 (Biomaterials, 2013)
Counter-ions that a name gives are not always drawn.

How the values were obtained:
[1] = tested on: BxPC-3 subcutaneous tumors; experiment: Tumor growth inhibition study; format: in vivo, nude mice; settings: BxPC-3 xenograft, 4 IV injections every other day, 7.5 μmol/Kg
Outline: (§1)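 Female nude mice, 6–8 weeks old, inoculated s.c. with 5×10⁶ cells. Dosing began day 12 at 150–200 mm³ tumor volume, mice randomised into 6 groups (n=5). IV injections every other day ×4 at 7.5 μmol/Kg. Calipers every other day, V = 0.5×W²×L; body weight recorded every other day; mice euthanised when a tumor reached 20 mm.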

[2] = tested on: BxPC-3 cells; experiment: In vitro cell viability; format: cell-based, human; settings: 48 h, MTT
Outline: (§2)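 Cells seeded at 1×10⁴ per well in 96-well plates. A range of test compound concentrations was added at 30% confluence, then 48 h at 37°C. MTT at 0.5 mg/mL final for 4 h at 37°C, formazan dissolved in DMSO, A570 read. Viability expressed as % of untreated cells; IC50 derived; mean ± S.D., n=3.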

[3] = tested on: BxPC-3 cells; experiment: In vitro caspase-3/7 activation; format: cell-based, human; settings: 1.8 μM, 48 h
Outline: (§3)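 H460 or BxPC-3 cells grown in RPMI-1640 with 10% FBS at 37°C and 5% CO₂. 2×10⁵ cells per well in 6-well plates, exposed to 1.8 μM test compound for 48 h. Lysed in RIPA buffer with protease inhibitors, protein measured by BCA, and 40 μg protein assayed with a commercial caspase-3/7 activity kit.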

[4] = tested on: H460 cells; experiment: In vitro caspase-3/7 activation; format: cell-based, human; settings: 1.8 μM, 48 h
Outline: as §3

[5] = tested on: H460 subcutaneous tumors; experiment: Tumor growth inhibition study; format: in vivo, nude mice; settings: H460 xenograft, 4 IV injections every other day, 7.5 μmol/Kg
Outline: as §1

[6] = tested on: BxPC-3 xenografts; experiment: In vivo caspase-3/7 activation in tumors; design: species or system nude mice; settings: 3 daily IV injections, 7.5 μmol/Kg, 24 h after last injection
Outline: (§4)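 Female nude mice, 6–8 weeks old, with s.c. right-flank xenografts (5×10⁶ cells in PBS), n=3. Three daily IV doses of 7.5 μmol/Kg; tumors taken 24 h after the last dose. Tissue homogenised and sonicated in RIPA with protease inhibitors, spun 14,000 rpm for 10 min at 4°C. 40 μg protein (BCA) assayed with a caspase-3/7 kit.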

[7] = tested on: H460 xenografts; experiment: In vivo caspase-3/7 activation in tumors; design: species or system nude mice; settings: 3 daily IV injections, 7.5 μmol/Kg, 24 h after last injection
Outline: as §4

[8] = tested on: BxPC-3 xenografts; experiment: Western blot of tumor lysates; format: in vivo, nude mice; settings: 3 daily IV injections
Outline: (§5)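 Tumors from xenograft-bearing nude mice harvested 24 h after three daily IV injections; RIPA lysates prepared. 40 μg protein per lane on 4–12% SDS-PAGE, transferred to PVDF, blocked 1 h in 5% milk. Mouse monoclonal PARP-1 and rabbit polyclonal cyclin D1 antibodies (1:500) overnight at 4°C. β-actin (1:4000) as loading control; secondaries 1:4000 for 1 h; ECL detection.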

[9] = tested on: H460 xenografts; experiment: Western blot of tumor lysates; format: in vivo, nude mice; settings: 3 daily IV injections
Outline: as §5

[10] = Pharmacokinetic profile; format: in vivo, nude mice; settings: IV bolus, H460 xenograft model
Outline: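 Nanoparticles co-loaded with trace ³H-CTP as a marker of entrapped drug, given as an IV bolus to nude mice bearing H460 tumors. 30 μL blood drawn from the orbital venous plexus at 20 min, 1, 2, 4, 8 and 24 h, bleached with 30% H₂O₂ and counted by liquid scintillation. %ID in blood calculated with the initial value set at 100%; PK parameters from a non-compartmental fit.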

[11] = tested on: H460 cells; experiment: In vitro cell viability; format: cell-based, human; settings: 48 h, MTT
Outline: as §2

[12] = tested on: H460 cells; experiment: In vitro cellular uptake of NBD-labeled LCPs; format: cell-based, human; settings: pre-incubation with 50 μM haloperidol for 1 h

Compound | tumor growth inhibition [1] | cell viability [2] | in vitro caspase-3/7 activity [3] | in vitro caspase-3/7 activity [4] | tumor growth inhibition [5] | caspase-3/7 activity in tumors [6] | caspase-3/7 activity in tumors [7] | cleaved PARP in tumors [8] | cleaved PARP in tumors [9] | AUMC [10] | cell viability [11] | effect on cellular uptake of AA-modified LCP [12]
Nc1ccn([C@@H]2O[C@H](COP(=O)(O)OP(=O)(O)OP(=O)(O)O)[C@@H](O)C2(F)F)c(=O)n1 [GTP, Gemcitabine triphosphate tris(triethylammonium) salt] | limited therapeutic effects | decreased the cell viability | significantly higher than the control | significantly higher than the control | limited therapeutic effects | did not elicit caspase activity in vivo | did not elicit caspase activity in vivo | did not induce PARP elevation | did not induce PARP elevation | 25.34 h^2·% | decreased the cell viability | 
Nc1ccn([C@@H]2O[C@H](CO)[C@@H](O)C2(F)F)c(=O)n1 [Gem, 2′, 2′-difluoro 2′-deoxycytidine] | limited therapeutic effects | decreased the cell viability | significantly higher than the control | significantly higher than the control | limited therapeutic effects | did not elicit caspase activity in vivo | did not elicit caspase activity in vivo | did not induce PARP elevation | did not induce PARP elevation |  | decreased the cell viability | 
O=C(CCCN1CCC(O)(c2ccc(Cl)cc2)CC1)c1ccc(F)cc1 [haloperidol] |  |  |  |  |  |  |  |  |  |  |  | significantly reduced the cellular uptake of AA-modified LCP
